Assay results published in ChEMBL document CHEMBL1121551, “Amino acid and dipeptide derivatives of daunorubicin. 2. Cellular pharmacology and antitumor activity on L1210 leukemic cells in vitro and in vivo” (1980).

What was measured:
Mus musculus [1] = experiment: Chemotherapeutic activity was evaluated by measuring number of survivors on day 30 / total number of mice at 60 mg/kg/day, sc; 0/18; type: functional
Mus musculus [2] = experiment: Chemotherapeutic activity was evaluated by measuring the percent increase in life span of female DBA2 mice intravenously inoculated with L1210 leukemia at 50(mg/kg)/day, iv; type: functional
Procedure, shortened: (§1)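 Female DBA2 mice given 10^4 L1210 cells iv on day 0; cells harvested from a 6- to 8-day-old ascitic L1210 form. Drug given iv on days 1 and 2 at the stated daily dose. Read-outs are % increase in life span and the number of mice alive on day 30 over the total.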

Mus musculus [3] = experiment: Chemotherapeutic activity was evaluated by measuring mean tumor diameter on day 8 at 60 mg/kg/day, iv
Mus musculus [4] = experiment: Chemotherapeutic activity was evaluated by measuring mean tumor diameter on day 12 at 66 mg/kg/day, iv
Mus musculus [5] = experiment: Chemotherapeutic activity was evaluated by measuring percent change in weight on day 8 at 66 mg/kg/day, sc; type: functional
Procedure, shortened: (§2)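 Drugs were given iv on days 1 and 2 at the stated daily dose. Average tumor diameter was estimated daily with calipers, and body weight change was recorded on day 8. Results from several experiments are given as mean ± SD.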

Mus musculus [6] = experiment: Chemotherapeutic activity was evaluated by measuring number of survivors on day 30 / total number of mice at 50(mg/kg)/day, iv; 0/7; type: functional; procedure, shortened: as §1
Mus musculus [7] = experiment: Percent increase in life span of female DBA2 mice subcutaneously inoculated with L1210 leukemia at 66 mg/kg/day, iv
Mus musculus [8] = experiment: Percent increase in life span of female DBA2 mice subcutaneously inoculated with L1210 leukemia at 60 mg/kg/day, iv
Mus musculus [9] = experiment: Chemotherapeutic activity was evaluated by measuring mean tumor diameter on day 8 at 66 mg/kg/day, iv
Mus musculus [10] = experiment: Chemotherapeutic activity was evaluated by measuring percent change in weight on day 8 at 60 mg/kg/day, sc; type: functional; procedure, shortened: as §2
Mus musculus [11] = experiment: Chemotherapeutic activity was evaluated by measuring percent change in weight on day 8 at 50(mg/kg)/day, iv; type: functional
Procedure, shortened: (§3)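 Female DBA2 mice were inoculated iv on day 0 with 10^4 L1210 leukemic cells. Drugs were given iv on days 1 and 2 at the stated daily dose. Percent body weight change was recorded on day 8, and weight loss served as the index of general toxicity.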

Mus musculus [12] = experiment: Chemotherapeutic activity was evaluated by measuring number of survivors on day 30 / total number of mice at 66 mg/kg/day, sc; 0/9; type: functional
Mus musculus [13] = experiment: Chemotherapeutic activity was evaluated by measuring mean tumor diameter on day 8 at 11 mg/kg/day, iv
Mus musculus [14] = experiment: Chemotherapeutic activity was evaluated by measuring number of survivors on day 30 / total number of mice at 12(mg/kg)/day, sc; 3/36; type: functional
Mus musculus [15] = experiment: Percent increase in life span of female DBA2 mice subcutaneously inoculated with L1210 leukemia at 10 mg/kg/day, iv
Mus musculus [16] = experiment: Chemotherapeutic activity was evaluated by measuring percent change in weight on day 8 at 11 mg/kg/day, sc; type: functional; procedure, shortened: as §2
Mus musculus [17] = experiment: Chemotherapeutic activity was evaluated by measuring number of survivors on day 30 / total number of mice at 10 mg/kg/day, iv; 0/18; type: functional; procedure, shortened: as §1
Mus musculus [18] = experiment: Chemotherapeutic activity was evaluated by measuring the percent increase in life span of female DBA2 mice intravenously inoculated with L1210 leukemia at 11 mg/kg/day, iv; type: functional; procedure, shortened: as §1
Mus musculus [19] = experiment: Chemotherapeutic activity was evaluated by measuring the percent increase in life span of female DBA2 mice intravenously inoculated with L1210 leukemia at 10 mg/kg/day, iv; type: functional; procedure, shortened: as §1
Mus musculus [20] = experiment: Chemotherapeutic activity was evaluated by measuring percent change in weight on day 8 at 10 mg/kg/day, sc; type: functional; procedure, shortened: as §2
Mus musculus [21] = experiment: Chemotherapeutic activity was evaluated by measuring number of survivors on day 30 / total number of mice at 12(mg/kg)/day, iv; 6/34; type: functional; procedure, shortened: as §1
Mus musculus [22] = experiment: Chemotherapeutic activity was evaluated by measuring mean tumor diameter on day 12 at 12(mg/kg)/day, sc; type: functional
Mus musculus [23] = experiment: Percent increase in life span of female DBA2 mice subcutaneously inoculated with L1210 leukemia at 11 mg/kg/day, iv
Mus musculus [24] = experiment: Chemotherapeutic activity was evaluated by measuring number of survivors on day 30 / total number of mice at 11 mg/kg/day, sc; 3/37; type: functional
Mus musculus [25] = experiment: Chemotherapeutic activity was evaluated by measuring mean tumor diameter on day 8 at 10 mg/kg/day, iv
Mus musculus [26] = experiment: Chemotherapeutic activity was evaluated by measuring number of survivors on day 30 / total number of mice at 10 mg/kg/day, sc; 0/58; type: functional
Mus musculus [27] = experiment: Chemotherapeutic activity was evaluated by measuring number of survivors on day 30 / total number of mice at 11 mg/kg/day, iv; 0/37; type: functional; procedure, shortened: as §1
Mus musculus [28] = experiment: Chemotherapeutic activity was evaluated by measuring percent change in weight on day 8 at 12(mg/kg)/day, iv; type: functional; procedure, shortened: as §3
Mus musculus [29] = experiment: Chemotherapeutic activity was evaluated by measuring percent change in weight on day 8 at 10 mg/kg/day, iv; type: functional; procedure, shortened: as §3
Mus musculus [30] = experiment: Chemotherapeutic activity was evaluated by measuring the percent increase in life span of female DBA2 mice subcutaneously inoculated with L1210 leukemia at 12(mg/kg)/day, sc; type: functional
Mus musculus [31] = experiment: Chemotherapeutic activity was evaluated by measuring percent change in weight on day 8 at 11 mg/kg/day, iv; type: functional; procedure, shortened: as §3
Mus musculus [32] = experiment: Chemotherapeutic activity was evaluated by measuring the percent increase in life span of female DBA2 mice intravenously inoculated with L1210 leukemia at 12(mg/kg)/day, iv; type: functional; procedure, shortened: as §1
Mus musculus [33] = experiment: Chemotherapeutic activity was evaluated by measuring percent change in weight on day 8 at 12(mg/kg)/day, sc; type: functional
Mus musculus [34] = experiment: Chemotherapeutic activity was evaluated by measuring mean tumor diameter on day 12 at 11 mg/kg/day, iv
Mus musculus [35] = experiment: Chemotherapeutic activity was evaluated by measuring mean tumor diameter on day 12 at 10 mg/kg/day, iv

Structure (SMILES): COc1cccc2c1C(=O)c1c(O)c3c(c(O)c1C2=O)C[C@@](O)(C(C)=O)C[C@@H]3O[C@H]1C[C@H](NC(=O)[C@H](C)N)[C@H](O)[C@H](C)O1
- Survivors (Mus musculus [1]): 0
- Increase in life-span (Mus musculus [2]): 14%
- Diameter (Mus musculus [3]): 1.3 mm
- Diameter (Mus musculus [4]): 4.2 mm
- Weight change (Mus musculus [5]): -8.5%
- Survivors (Mus musculus [6]): 0
- Increase in life-span (Mus musculus [7]): 61%
- Increase in life-span (Mus musculus [8]): 37%
- Diameter (Mus musculus [9]): 0 mm
- Weight change (Mus musculus [10]): -5.9%
- Weight change (Mus musculus [11]): -4.4%
- Survivors (Mus musculus [12]): 0

Structure (SMILES): COc1cccc2c1C(=O)c1c(O)c3c(c(O)c1C2=O)C[C@@](O)(C(C)=O)C[C@@H]3O[C@H]1C[C@H](N)[C@H](O)[C@H](C)O1 [DAUNORUBICIN]
- Diameter (Mus musculus [13]): 0.4 mm
- Survivors (Mus musculus [14]): 3
- Increase in life-span (Mus musculus [15]): 65%
- Weight change (Mus musculus [16]): -5.9%
- Survivors (Mus musculus [17]): 0
- Increase in life-span (Mus musculus [18]): 66%
- Increase in life-span (Mus musculus [19]): 42%
- Weight change (Mus musculus [20]): -4.3%
- Survivors (Mus musculus [21]): 6
- Diameter (Mus musculus [22]): 2 mm
- Increase in life-span (Mus musculus [23]): 67%
- Survivors (Mus musculus [24]): 3
- Diameter (Mus musculus [25]): 0.3 mm
- Survivors (Mus musculus [26]): 0
- Survivors (Mus musculus [27]): 0
- Weight change (Mus musculus [28]): -8.4%
- Weight change (Mus musculus [29]): -1.1%
- Increase in life-span (Mus musculus [30]): 83%
- Weight change (Mus musculus [31]): -3.2%
- Increase in life-span (Mus musculus [32]): 123%
- Weight change (Mus musculus [33]): -6.3%
- Diameter (Mus musculus [34]): 2.9 mm
- Diameter (Mus musculus [35]): 4.1 mm
